Results on three compounds are retold here after ChEMBL document CHEMBL2203218, “Evaluation of [(11)C]N-Methyl Lansoprazole as a Radiopharmaceutical for PET Imaging of Tau Neurofibrillary Tangles” (ACS Med Chem Lett, 2012).

The target in data set [1] is Microtubule-associated protein tau (Homo sapiens, UniProt P10636). The data set can be described thus: Binding affinity to heparin induced human Tau 441 at 50 pM to 500 nM after 30 mins.
The subject of a further data set is Rattus norvegicus. The data set can be described thus: Metabolic stability in anesthetized iv dosed Sprague-Dawley rat […] and HPLC analysis. The format is ADME, organism-based. The following applies: in vivo, in the assay text read “5 to 30 mins” for “5 to 60 mins”. The method in brief:
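Sprague-Dawley rats, anesthetized, received tracer via tail vein (three per time point). They were allowed to wake, then reanesthetized and sacrificed at 5, 15 and 30 min. Blood collected at each time was centrifuged, and the plasma was analyzed by HPLC and radio-TLC for parent and radioactive metabolites.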

In data set [2] the test system is Brain. The data set can be described thus: Drug uptake in Sprague-Dawley rat brain at 0.95 mCi, iv after 60 mins by MicroPET analysis. The format is ADME, organism-based. The conditions noted are these: in vivo, 1 h.
In data set [3] the test system is Brain. Briefly: Drug uptake in human Tau expressing Sprague-Dawley rat brain at 1 to 10 mCi by autoradiography analysis. The conditions noted are these: in vivo. The format is ADME, tissue-based.
The next data set deals with Cortex. The data set can be described thus: Drug uptake in human Tau expressing Sprague-Dawley rat cortex at 1 to 10 mCi by autoradiography analysis relative to wild type Sprague-Dawley rat brain. The format is ADME, tissue-based. The conditions noted are these: in vivo.
Data set [4] relates to Brain. Briefly: Drug uptake in wild type Sprague-Dawley rat brain at 1 to 10 mCi by autoradiography analysis. The format is ADME, tissue-based. The conditions noted are these: in vivo.
For data set [5], the system named is Brain. Briefly: Drug uptake in rhesus monkey brain at 5.4 mCi, iv at 3 mins by MicroPET analysis. The format is ADME, organism-based, Macaca mulatta. The conditions noted are these: in vivo, 0.05 h.
In a further data set the test system is Hippocampus. Briefly: Drug uptake in human Tau expressing Sprague-Dawley rat hippocampus at 1 to 10 mCi by autoradiography analysis relative to wild type Sprague-Dawley rat brain. The format is ADME, tissue-based. The conditions noted are these: in vivo.
Data set [6] is described as follows: Octanol-water partition coefficient, log P of the compound. The format is physicochemical.
For data set [7], the system named is Brain. The data set can be described thus: Drug uptake in rhesus monkey brain at 5.4 mCi, iv after 3 mins by MicroPET analysis. The format is ADME, organism-based, Macaca mulatta. The following applies: in vivo, 0.05 h.
In a further data set the test system is Kidney. The data set can be described thus: Biodistribution in iv dosed Sprague-Dawley rat kidney after 5 to 60 mins by gamma counting. The format is ADME, organism-based. The conditions noted are these: in vivo. In short, it runs like this:
(§1)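 Tracer reconstituted in ethanolic saline and injected via tail vein into anesthetized Sprague-Dawley rats (three per time point). Rats were allowed to wake, then reanesthetized and sacrificed at 5, 30 and 60 min postinjection for tissue distribution.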

A further data set relates to Liver. Briefly: Biodistribution in iv dosed Sprague-Dawley rat liver after 5 to 60 mins by gamma counting. The format is ADME, organism-based. The following applies: in vivo. The method in brief:
as §1

Data set [8] in a line: Drug uptake in human globus pallidus using bielschowsky staining by autoradiography analysis. The format is ADME, tissue-based. The method in brief:
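PSP patient brain blocks were cut into 20 μm cryostat sections on slides and incubated with tracer for 10 min. Slides were washed, dried and exposed to film for 5 min. The same slides were then stained by modified Bielschowsky staining to locate tau NFTs for colocalization.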

Data set [9] has as its system Brain. The data set can be described thus: Biodistribution in iv dosed Sprague-Dawley rat brain after 5 to 60 mins by gamma counting. The conditions noted are these: in vivo. The format is ADME, organism-based. In short, it runs like this: as §1

Sequence of Microtubule-associated protein tau (P10636 whole entry): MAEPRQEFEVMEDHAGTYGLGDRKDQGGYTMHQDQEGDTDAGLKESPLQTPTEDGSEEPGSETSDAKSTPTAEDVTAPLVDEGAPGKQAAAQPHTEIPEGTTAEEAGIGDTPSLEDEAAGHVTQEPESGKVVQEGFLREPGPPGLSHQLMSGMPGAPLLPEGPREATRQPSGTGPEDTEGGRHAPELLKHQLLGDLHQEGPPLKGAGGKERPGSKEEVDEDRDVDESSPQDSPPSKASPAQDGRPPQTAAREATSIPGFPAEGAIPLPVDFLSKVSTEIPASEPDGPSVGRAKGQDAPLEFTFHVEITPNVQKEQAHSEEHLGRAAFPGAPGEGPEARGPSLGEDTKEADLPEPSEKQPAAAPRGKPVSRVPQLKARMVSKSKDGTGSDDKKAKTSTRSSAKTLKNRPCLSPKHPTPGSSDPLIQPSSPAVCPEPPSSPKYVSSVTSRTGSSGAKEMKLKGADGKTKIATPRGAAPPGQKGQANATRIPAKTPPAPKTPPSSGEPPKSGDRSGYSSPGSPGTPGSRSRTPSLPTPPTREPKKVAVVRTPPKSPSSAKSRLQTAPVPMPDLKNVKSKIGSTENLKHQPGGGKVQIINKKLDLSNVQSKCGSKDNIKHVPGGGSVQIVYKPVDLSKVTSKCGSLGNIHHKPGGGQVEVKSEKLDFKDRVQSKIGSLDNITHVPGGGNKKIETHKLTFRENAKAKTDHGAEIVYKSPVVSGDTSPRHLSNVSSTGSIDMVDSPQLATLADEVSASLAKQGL

In the case of `Cc1c(OCC(F)(F)F)ccnc1C[S+]([O-])c1nc2ccccc2[nH]1` (stereo unspecified) [LANSOPRAZOLE], the Ki in data set [1] came to 2.5 nM.

For `Cc1c(OCC(F)(F)F)ccnc1C[S+]([O-])c1nc2ccccc2n1[11CH3]` (stereo unspecified), the Stability entry in the data set on Rattus norvegicus is listed as “Unstable”. For the same compound, the Drug uptake result in the data set on Brain [2] was “Not Active”; in the data set on Brain [3] it was “Active”; with Cortex, 12%; with Brain [4] it was “Active”; in the data set on Brain [5], 1600 nCi/cc; in the data set with Hippocampus, 4%. The Drug uptake in the data set with Brain [7] is listed as 500 nCi/cc; with Kidney it was “Active”; in the data set with Liver it was “Active”; in data set [8] it was “Active”; with Brain [9], “Not Active”. Besides, the logP in data set [6] is 2.18. In data set [1], this compound yielded a Kd of 0.7 nM.

For `Cc1c(OCC(F)(F)F)ccnc1C[S+]([O-])c1nc2ccccc2n1C` (stereo unspecified), the Bmax in data set [1] (tested as the 11C-labelled form) stood at 0.214 fmol/µg.
